Assay results as given in ChEMBL document CHEMBL1909581, “Growth inhibition of human lung cancer cells via down-regulation of epidermal growth factor receptor signaling by yuanhuadine, a daphnane diterpene from Daphne genkwa” (J Nat Prod, 2011).
Activity calls are given as the source filed them. No cut-off for these calls is given here.

Assays:
[1] = target: Serine/threonine-protein kinase mTOR (Homo sapiens) (UniProt P42345); test: Inhibition of MTOR phosphorylation in human A549 cells at 20 nM after 24 to 48 hrs by Western blot analysis; format: cell-based
In short: (§1)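 A549 cells (RPMI 1640, 10% FBS, 37 °C, 5% CO2) exposed to the compound at various concentrations for 24 or 48 h. Lysates run on 6–15% SDS-PAGE, transferred to PVDF, probed with primary antibodies overnight at 4 °C, and detected by ECL. Blots shown are representative of three independent experiments.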

A549 [2] = test: Upregulation of p21 expression in human A549 cells at G1 phase at 5 to 100 nM after 24 to 48 hrs by Western blot analysis; format: functional, cell-based; in short: as §1
A549 [3] = test: Cell cycle arrest in human A549 cells assessed as accumulation at S phase at 100 nM after 48 hrs by propidium iodide staining-based flow cytometric analysis (reference value: 31.6 %); format: functional
[4] = target: Serine/threonine-protein kinase mTOR (Homo sapiens) (UniProt P42345); test: Inhibition of MTOR-mediated p70S6K activation in human A549 cells at 20 nM after 24 to 48 hrs by Western blot analysis; format: cell-based; in short: as §1
A549 [5] = test: Antitumor activity against human A549 cells xenografted in BALB/c mouse assessed as inhibition of tumor growth at 0.5 mg/kg, po once daily for 14 days measured for 27 days relative to control; format: functional; conditions: read-out: GI
In short: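 Female nu/nu nude mice given 3 × 10^6 A549 cells sc into the right flank, in 200 μL medium. At ~100 mm3, randomized into groups of five. Dosed orally once daily for 14 days in 100 μL ethanol–Tween 80–water (1:1:98), vehicle as control. Tumor volume measured by caliper every 2–3 days; body weight monitored.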

A549 [6] = test: Cell cycle arrest in human A549 cells assessed as accumulation at Sub-G1 phase at 20 nM after 24 hrs by propidium iodide staining-based flow cytometric analysis (reference value: 0.2 %); format: functional
NCI-H1993 = test: Antiproliferative activity against gefitinib resistant human NCI-H1993 cells after 3 days by SRB assay; format: functional, cell-based; conditions: NCI-H1993, 72 h
[7] = target: Hepatocyte growth factor receptor (Homo sapiens) (UniProt P08581); test: Inhibition of c-Met-mediated Akt phosphorylation in HGF-stimulated human A549 cells pretreated at 5 to 100 nM by Western blot analysis; format: cell-based
In short: (§2)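 A549 cells pretreated for 2 h with the compound at 5, 20 or 100 nM, then stimulated with HGF (50 ng/mL) for 10 min. c-Met and its downstream signalling proteins read by Western blot (SDS-PAGE, PVDF transfer, ECL detection).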

A549 [8] = test: Cell cycle arrest in human A549 cells assessed as accumulation at S phase at 20 nM after 48 hrs by propidium iodide staining-based flow cytometric analysis (reference value: 31.6 %); format: functional
A549 [9] = test: Cell cycle arrest in human A549 cells assessed as accumulation at G0/G1 phase at 5 nM after 48 hrs by propidium iodide staining-based flow cytometric analysis (reference value: 49.6 %); format: functional
A549 [10] = test: Cell cycle arrest in human A549 cells assessed as accumulation at Sub-G1 phase at 5 nM after 48 hrs by propidium iodide staining-based flow cytometric analysis (reference value: 0.2 %); format: functional
Mus musculus = test: Toxicity in BALB/c mouse xenografted with human A549 cells in assessed as overt signs at 0.5 mg/kg, po once daily for 14 days measured for 27 days relative to control; format: organism-based; set-up: dose 0.5 mg/kg, route oral; conditions: in vivo, 648 h
In short: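 Female nu/nu mice were injected sc in the right flank with 3 × 10^6 A549 cells. At about 100 mm3 tumour volume, mice were randomised into groups of five. Compound was given orally at 0.2 or 0.5 mg/kg once daily for 14 days in ethanol/Tween 80/H2O (1:1:98). Body weight and overt toxicity were monitored against vehicle controls.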

[11] = target: Hepatocyte growth factor receptor (Homo sapiens) (UniProt P08581); test: Inhibition of c-Met-mediated STAT3 phosphorylation in HGF-stimulated human A549 cells pretreated at 5 to 100 nM by Western blot analysis; format: cell-based; in short: as §2
A549 [12] = test: Cell cycle arrest in human A549 cells assessed as accumulation at Sub-G1 phase at 100 nM after 48 hrs by propidium iodide staining-based flow cytometric analysis (reference value: 0.2 %); format: functional
A549 [13] = test: Cell cycle arrest in human A549 cells assessed as accumulation at G2/M phase at 100 nM after 24 hrs by propidium iodide staining-based flow cytometric analysis (reference value: 18.9 %); format: functional
[14] = target: Serine/threonine-protein kinase mTOR (Homo sapiens) (UniProt P42345); test: Inhibition of MTOR-mediated 4EBP1 phosphorylation in human A549 cells at 20 nM after 24 to 48 hrs by Western blot analysis; format: cell-based; in short: as §1
A549 [15] = test: Cell cycle arrest in human A549 cells assessed as accumulation at G0/G1 phase at 20 nM after 24 hrs by propidium iodide staining-based flow cytometric analysis (reference value: 49.6 %); format: functional
[16] = target: Hepatocyte growth factor receptor (Homo sapiens) (UniProt P08581); test: Inhibition of c-Met phosphorylation at Tyr1003 in HGF-stimulated human A549 cells pretreated at 5 to 100 nM for 2 hrs by Western blot analysis; format: cell-based; in short: as §2
A549 [17] = test: Antiproliferative activity against human A549 cells assessed as growth inhibition incubated for 24 hrs measured 24 hrs after compound washout by SRB assay; format: functional, cell-based
In short: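 A549 cells exposed to a range of concentrations for 24 h, washed with PBS and kept in drug-free medium for 24 h. Compared with continuous 24 h and 48 h exposure. Viability read by SRB. Means ± SE of triplicate tests.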

A549 [18] = test: Cell cycle arrest in human A549 cells assessed as accumulation at G2/M phase at 5 nM after 48 hrs by propidium iodide staining-based flow cytometric analysis (reference value: 18.9 %); format: functional
A549 [19] = test: Cell cycle arrest in human A549 cells assessed as accumulation at G0/G1 phase at 100 nM after 24 hrs by propidium iodide staining-based flow cytometric analysis (reference value: 49.6 %); format: functional
[20] = target: Glycogen synthase kinase-3 beta (Homo sapiens) (UniProt P49841); test: Inhibition of GSK3-beta in human A549 cells after 24 hrs by Western blot analysis; format: cell-based; in short: as §1
[21] = target: 3-phosphoinositide-dependent protein kinase 1 (Homo sapiens) (UniProt O15530); test: Inhibition of PDK1 phosphorylation in human A549 cells after 24 hrs by Western blot analysis; format: cell-based; in short: as §1
NCI-H358 = test: Antiproliferative activity against human NCI-H358 cells after 3 days by SRB assay; format: functional, cell-based; conditions: NCI-H358, 72 h
In short: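 Cells seeded at 5 × 10^4 cells/mL and exposed to a range of concentrations for 3 days. Fixed with 10% TCA, then SRB stain read. Growth expressed as % of solvent-treated control. IC50 obtained by nonlinear regression of percent survival versus concentration.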

A549 [22] = test: Downregulation of CDC2 expression in human A549 cells at G2/M phase at 5 to 100 nM after 24 to 48 hrs by Western blot analysis; format: functional, cell-based
In short: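 A549 cells treated with a range of concentrations for 24 or 48 h. Lysates run on 6–15% SDS-PAGE and blotted to PVDF, blocked in 5% milk/PBST. Primary antibodies overnight at 4 °C, secondary 2 h at room temperature, ECL detection. Representative of three independent experiments.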

[23] = target: Mitogen-activated protein kinase; ERK1/ERK2 (Homo sapiens) (UniProt P27361+P28482); test: Inhibition of ERK1/2 in human A549 cells at 5 to 40 nM after 24 hrs by Western blot analysis; format: cell-based; in short: as §1
Chain of Mitogen-activated protein kinase; ERK1/ERK2 (Homo sapiens) (P27361 whole entry, looked up): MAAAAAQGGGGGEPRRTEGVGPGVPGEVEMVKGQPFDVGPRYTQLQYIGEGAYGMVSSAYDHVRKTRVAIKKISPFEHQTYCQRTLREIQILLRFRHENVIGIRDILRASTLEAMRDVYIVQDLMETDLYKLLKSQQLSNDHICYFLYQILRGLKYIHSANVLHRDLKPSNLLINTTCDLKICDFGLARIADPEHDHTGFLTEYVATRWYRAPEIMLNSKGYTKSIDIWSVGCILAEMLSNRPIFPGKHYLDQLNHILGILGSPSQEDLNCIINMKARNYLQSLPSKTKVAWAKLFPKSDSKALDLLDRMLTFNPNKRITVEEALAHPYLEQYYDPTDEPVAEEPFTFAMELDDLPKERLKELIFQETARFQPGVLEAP
Chain of Mitogen-activated protein kinase; ERK1/ERK2 (Homo sapiens) (P28482 whole entry, looked up): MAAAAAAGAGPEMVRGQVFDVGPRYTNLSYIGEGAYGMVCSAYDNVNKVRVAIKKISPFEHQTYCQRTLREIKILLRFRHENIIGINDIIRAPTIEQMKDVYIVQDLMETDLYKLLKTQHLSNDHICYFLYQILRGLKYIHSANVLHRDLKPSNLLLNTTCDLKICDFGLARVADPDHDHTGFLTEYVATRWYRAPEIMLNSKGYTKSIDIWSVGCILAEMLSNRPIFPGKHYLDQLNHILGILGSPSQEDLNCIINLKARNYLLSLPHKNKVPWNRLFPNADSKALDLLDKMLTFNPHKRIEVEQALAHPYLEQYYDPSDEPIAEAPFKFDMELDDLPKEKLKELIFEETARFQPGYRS

Chain of Hepatocyte growth factor receptor (Homo sapiens) (P08581 whole entry): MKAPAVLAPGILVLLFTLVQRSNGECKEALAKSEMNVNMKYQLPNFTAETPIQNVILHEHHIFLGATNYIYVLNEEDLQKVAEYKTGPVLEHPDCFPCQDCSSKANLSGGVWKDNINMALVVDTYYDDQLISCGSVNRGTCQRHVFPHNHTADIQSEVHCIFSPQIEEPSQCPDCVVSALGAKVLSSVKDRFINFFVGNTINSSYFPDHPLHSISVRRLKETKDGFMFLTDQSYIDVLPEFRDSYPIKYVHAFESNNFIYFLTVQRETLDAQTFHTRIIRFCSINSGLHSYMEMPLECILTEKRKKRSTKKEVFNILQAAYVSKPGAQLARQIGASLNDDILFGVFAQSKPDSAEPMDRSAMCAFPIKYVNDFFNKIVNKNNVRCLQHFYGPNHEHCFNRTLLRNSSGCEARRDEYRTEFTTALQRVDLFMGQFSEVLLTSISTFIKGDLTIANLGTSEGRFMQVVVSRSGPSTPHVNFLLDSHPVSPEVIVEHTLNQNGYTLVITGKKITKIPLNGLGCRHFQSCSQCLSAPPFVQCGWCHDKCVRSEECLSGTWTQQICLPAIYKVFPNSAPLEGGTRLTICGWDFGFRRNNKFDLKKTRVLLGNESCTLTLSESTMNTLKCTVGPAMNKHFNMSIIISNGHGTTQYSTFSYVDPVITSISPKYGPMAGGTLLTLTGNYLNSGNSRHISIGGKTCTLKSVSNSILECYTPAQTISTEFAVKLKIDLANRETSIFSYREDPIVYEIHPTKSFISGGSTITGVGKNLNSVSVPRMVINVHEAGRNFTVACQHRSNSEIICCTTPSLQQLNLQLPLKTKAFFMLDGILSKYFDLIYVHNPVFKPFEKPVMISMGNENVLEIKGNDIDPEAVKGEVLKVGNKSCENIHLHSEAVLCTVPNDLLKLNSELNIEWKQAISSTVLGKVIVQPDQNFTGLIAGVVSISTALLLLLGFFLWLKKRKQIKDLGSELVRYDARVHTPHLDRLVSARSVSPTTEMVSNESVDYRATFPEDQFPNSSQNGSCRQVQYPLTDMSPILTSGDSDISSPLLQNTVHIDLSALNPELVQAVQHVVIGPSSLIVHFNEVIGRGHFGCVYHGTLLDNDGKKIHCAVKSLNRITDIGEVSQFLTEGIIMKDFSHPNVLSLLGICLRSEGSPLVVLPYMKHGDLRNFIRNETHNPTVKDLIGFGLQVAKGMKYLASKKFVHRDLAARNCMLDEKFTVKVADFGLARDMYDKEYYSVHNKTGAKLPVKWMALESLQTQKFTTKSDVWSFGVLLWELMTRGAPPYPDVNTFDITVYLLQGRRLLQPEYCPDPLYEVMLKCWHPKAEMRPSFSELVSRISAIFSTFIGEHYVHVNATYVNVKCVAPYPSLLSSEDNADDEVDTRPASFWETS
Chain of Glycogen synthase kinase-3 beta (Homo sapiens) (P49841 whole entry, looked up): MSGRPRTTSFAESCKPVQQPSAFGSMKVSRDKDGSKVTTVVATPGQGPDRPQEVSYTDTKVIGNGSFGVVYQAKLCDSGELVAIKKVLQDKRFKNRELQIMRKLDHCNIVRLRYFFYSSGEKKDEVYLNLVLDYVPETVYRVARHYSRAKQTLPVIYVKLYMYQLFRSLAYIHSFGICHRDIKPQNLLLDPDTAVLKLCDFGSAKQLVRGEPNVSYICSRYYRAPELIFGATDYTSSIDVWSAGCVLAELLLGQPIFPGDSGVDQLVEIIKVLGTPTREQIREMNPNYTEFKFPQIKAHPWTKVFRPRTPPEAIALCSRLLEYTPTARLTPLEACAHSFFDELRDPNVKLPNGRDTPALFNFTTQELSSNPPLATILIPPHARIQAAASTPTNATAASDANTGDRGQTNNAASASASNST
Chain of 3-phosphoinositide-dependent protein kinase 1 (Homo sapiens) (O15530 whole entry): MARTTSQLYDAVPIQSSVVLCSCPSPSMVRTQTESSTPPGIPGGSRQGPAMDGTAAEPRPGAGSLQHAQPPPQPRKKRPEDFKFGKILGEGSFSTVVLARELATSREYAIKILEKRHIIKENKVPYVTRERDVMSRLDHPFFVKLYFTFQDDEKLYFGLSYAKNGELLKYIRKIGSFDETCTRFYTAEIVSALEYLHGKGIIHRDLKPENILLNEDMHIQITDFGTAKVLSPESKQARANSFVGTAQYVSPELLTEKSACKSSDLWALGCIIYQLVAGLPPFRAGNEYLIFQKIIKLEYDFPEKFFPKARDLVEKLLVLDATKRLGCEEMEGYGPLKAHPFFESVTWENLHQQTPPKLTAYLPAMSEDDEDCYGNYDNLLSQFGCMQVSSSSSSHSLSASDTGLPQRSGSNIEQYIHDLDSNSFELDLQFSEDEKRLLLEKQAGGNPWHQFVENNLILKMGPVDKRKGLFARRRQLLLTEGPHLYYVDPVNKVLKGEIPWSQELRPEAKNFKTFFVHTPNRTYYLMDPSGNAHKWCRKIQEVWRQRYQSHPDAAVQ

C=C(C)[C@@]12O[C@@]3(/C=C/C=C/CCCCC)O[C@@H]1[C@@H]1[C@@H]4O[C@]4(CO)[C@@H](O)[C@]4(O)C(=O)C(C)=C[C@H]4[C@@]1(O3)[C@H](C)[C@H]2OC(C)=O [YUANHUADINE]
inhibition [1]: Active
Activity (A549 [2]): Active
Activity (A549 [3]): 12.6%
inhibition [4]: Active
inhibition in vivo at 0.5 mg/kg (A549 [5]): 50%
Activity (A549 [6]): 1.8%
IC50 (NCI-H1993): 4.1 nM
inhibition [7]: Active
Activity (A549 [8]): 15.6%
Activity (A549 [9]): 62.2%
Activity (A549 [10]): 7.5%
Activity (Mus musculus): Non-toxic
inhibition [11]: Active
Activity (A549 [12]): 0.3%
Activity (A549 [13]): 28%
inhibition [14]: Active
Activity (A549 [15]): 68.2%
inhibition [16]: Active
growth inhibition (GI) (A549 [17]): Active
Activity (A549 [18]): 25.1%
Activity (A549 [19]): 65.3%
inhibition [20]: Dose-dependent effect
inhibition [21]: Dose-dependent effect
IC50 (NCI-H358): 9.1 µM
Activity (A549 [22]): Active
inhibition [23]: Active
